In general, Ki refers to the equilibrium dissociation constant of an inhibitor or competing ligand from its target.

The target in assay [1] is T1, 5-hydroxytryptamine receptor 1A (Rattus norvegicus, UniProt P19327).
T1 sequence (P19327 whole entry): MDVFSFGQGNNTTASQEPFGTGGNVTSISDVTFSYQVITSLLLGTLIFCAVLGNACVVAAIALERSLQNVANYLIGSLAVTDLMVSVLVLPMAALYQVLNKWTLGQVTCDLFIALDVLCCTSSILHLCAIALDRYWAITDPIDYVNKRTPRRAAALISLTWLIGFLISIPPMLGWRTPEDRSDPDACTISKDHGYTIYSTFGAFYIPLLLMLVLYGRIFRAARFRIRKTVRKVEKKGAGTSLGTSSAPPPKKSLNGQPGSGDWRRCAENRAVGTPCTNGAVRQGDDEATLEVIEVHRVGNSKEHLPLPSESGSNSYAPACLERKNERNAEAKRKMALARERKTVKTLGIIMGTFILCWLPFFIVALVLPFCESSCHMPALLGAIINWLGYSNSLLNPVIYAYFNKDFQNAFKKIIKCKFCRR
Description: Inhibition of [3H]8-OH-DPAT binding to rat 5-hydroxytryptamine 1A receptor. In outline:
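Radioligand [3H]-8-OH-DPAT; receptor source either CHO cells expressing human 5-HT1A or rat hippocampal cells.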

In assay [2] the target is 5-hydroxytryptamine receptor 7 (Rattus norvegicus, UniProt P32305). Nature of the assay: Inhibition of [3H]-5-HT binding to rat 5-hydroxytryptamine 7 receptor. In outline: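 Rat 5-HT7 receptor expressed in CHO or Sf9 cells; [3H]-5-HT radioligand displacement.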
The target in assay [3] is 5-hydroxytryptamine receptor 7 (Rattus norvegicus) (UniProt P32305). Nature of the assay: Stimulation of cAMP production in CHO cells expressing rat 5-hydroxytryptamine 7 receptor. Format: functional, cell-based. In outline: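 cAMP production in CHO cells expressing rat 5-HT7 receptor. Efficacy is expressed as percent of the 5-HT-stimulated production.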
The target of assay [4] is D(2) dopamine receptor (Homo sapiens) (UniProt P14416). Description: Inhibition of [3H]raclopride binding to Dopamine receptor D2A in human.
The species entered for another assay is Rattus norvegicus. Nature of the assay: Inhibition of 3[H]8-OH--DPAT and [3H]5-HT binding to 5-hydroxytryptamine 1A receptor and 5-hydroxytryptamine 7 receptor in rat. In outline:
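Displacement binding with [3H]-8-OH-DPAT at 5-HT1A in rat hippocampal cells, and with [3H]-5-HT at rat 5-HT7 expressed in CHO or Sf9 cells.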

The target in assay [5] is 5-hydroxytryptamine receptor 7 (Rattus norvegicus) (UniProt P32305). Description: Stimulation of cAMP production in CHO cells expressing rat 5-hydroxytryptamine 7 receptor; Antagonist. Format: functional, cell-based. As to conditions: filed as antagonist. Put shortly:
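Functional assay in CHO cells expressing rat 5-HT7 receptor, read as cAMP production. Efficacy is expressed as % of the cAMP production stimulated by 5-HT.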

Chain of 5-hydroxytryptamine receptor 7 (P32305 whole entry): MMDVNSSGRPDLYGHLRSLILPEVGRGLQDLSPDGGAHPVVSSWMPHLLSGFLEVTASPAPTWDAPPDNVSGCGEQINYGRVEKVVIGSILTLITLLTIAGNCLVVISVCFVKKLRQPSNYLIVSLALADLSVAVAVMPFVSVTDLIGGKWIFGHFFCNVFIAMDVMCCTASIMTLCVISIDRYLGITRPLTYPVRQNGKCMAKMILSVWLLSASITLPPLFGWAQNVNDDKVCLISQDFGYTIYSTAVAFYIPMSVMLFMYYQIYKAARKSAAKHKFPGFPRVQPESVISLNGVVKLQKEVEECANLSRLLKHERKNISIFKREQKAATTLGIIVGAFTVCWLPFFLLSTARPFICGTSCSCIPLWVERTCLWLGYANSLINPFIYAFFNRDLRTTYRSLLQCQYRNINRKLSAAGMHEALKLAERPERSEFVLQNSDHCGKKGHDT
Chain of 5-hydroxytryptamine receptor 7 (Rattus norvegicus) (P32305 whole entry): as above
Chain of D(2) dopamine receptor (Homo sapiens) (P14416 whole entry, looked up): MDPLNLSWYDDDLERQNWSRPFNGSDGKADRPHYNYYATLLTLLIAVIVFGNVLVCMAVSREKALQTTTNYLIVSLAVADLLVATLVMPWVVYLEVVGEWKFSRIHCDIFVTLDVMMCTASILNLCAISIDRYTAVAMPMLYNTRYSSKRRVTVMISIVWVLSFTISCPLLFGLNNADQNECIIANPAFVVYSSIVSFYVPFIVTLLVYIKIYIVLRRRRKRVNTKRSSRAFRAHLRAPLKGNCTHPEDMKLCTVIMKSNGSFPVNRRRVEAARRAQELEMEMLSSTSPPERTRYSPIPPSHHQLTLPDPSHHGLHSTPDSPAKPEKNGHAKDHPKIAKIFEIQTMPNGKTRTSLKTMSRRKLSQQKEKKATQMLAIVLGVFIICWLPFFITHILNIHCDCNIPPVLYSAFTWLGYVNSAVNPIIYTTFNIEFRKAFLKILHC

Take `CCCN(CCC)[C@H]1COc2c(cccc2-c2ccc(OC)cc2)C1`: the inhibition constant (Ki) in assay [1] was determined as 1.31 nM; in assay [2], 12.6 nM. In assay [3], this compound yielded an Efficacy of 91%.

On to `Cc1cccc(C#N)c1-c1cccc2c1-c1cccc3c1[C@@H](C2)N(C)CC3`, for which the Ki in assay [1] worked out at 142 nM; in assay [4], 498 nM. Moreover, in the assay listed under Rattus norvegicus, the Ratio came to 37. In assay [5], the Efficacy entry was “Antagonist”.

As for `CCCN(CCC)[C@H]1COc2c(cccc2-c2ccccc2)C1`, the inhibitory constant (Ki) is 1.23 nM in assay [1] and 2.92 nM in assay [2]. In assay [3], this compound returned an Efficacy of 100%.

Take `O=S(=O)(c1ccc2c(c1)CC=C2)N1CCC[C@@H]1CCN1CCC(Oc2ccc(Cl)cc2)CC1`: the Ki in assay [1] amounted to 562 nM; in assay [2], 1.99 nM. In addition, the Ratio in the assay listed under Rattus norvegicus is 282. In addition, the Efficacy entry in assay [5] was “Antagonist”.

For the compound `CCCN(CCC)[C@H]1COc2c(cccc2-c2c(OC)cccc2OC)C1`, the Ki turned out to be 174 nM in assay [1] and 6.44 nM in assay [2]. Also, the Efficacy in assay [3] was 154%. The Ratio in the assay filed under Rattus norvegicus was 27.

For `O=C1Nc2cccc3c2C1(CCCCN1CCc2sccc2C1)CCC3` (configuration not stated), the Ki worked out at 513 nM in assay [1] and 6.46 nM in assay [2]. Further, the Ratio in the assay filed under Rattus norvegicus worked out at 79. Besides, the Efficacy result in assay [5] was “Antagonist”.

As to `COc1cccc(OC)c1-c1cccc2c1OC[C@H](N(C)C)C2`, the Ki in assay [1] was more than 1000 nM; in assay [2] it was 5.29 nM. The Efficacy in assay [3] stood at 28%. Also, the Ratio in the assay filed under Rattus norvegicus is more than 189.

For `CCCN(CCC)[C@H]1CCc2c(cccc2-c2ccccc2)C1`, the Ki in assay [1] came to 0.87 nM; in assay [2] it was 3.38 nM. In addition, the Efficacy in assay [3] was found to be 100%. Also, the Ratio in the assay listed under Rattus norvegicus was 0.26.

As to `CCCN(CCC)[C@H]1CCc2c(cccc2-c2ccccc2OC)C1`, the Ki amounted to 11.7 nM in assay [1] and 1.73 nM in assay [2]. In assay [3], this compound came in with an Efficacy of 100%. The Ratio in the assay filed under Rattus norvegicus is 6.8.

For the compound `COc1cccc(OC)c1-c1cccc2c1CC[C@H](N)C2`, the figures for the Ki in assay [1] and in assay [2] were more than 1000 nM and 78.7 nM, respectively. For the same compound, the Ratio in the assay filed under Rattus norvegicus was more than 12.7.

For `O=C1c2ccccc2CCCN1CCN1CCC(n2c(O)nc3cc(F)ccc32)CC1`, the Efficacy result in assay [5] is “Antagonist”.

As for `CCCN(CCC)[C@@H]1COc2c(cccc2-c2ccccc2OC)C1`, the results for the Ki in assay [1], in assay [2] and in assay [4] were 680 nM, 364 nM and 2110 nM, respectively. The Ratio in the assay listed under Rattus norvegicus was determined as 1.9.

With `CCCN(CCC)[C@H]1CCc2c(cccc2-c2ccc(OC)cc2)C1`, the Ki in assay [1] turned out to be 1.49 nM; in assay [2] it was 12.4 nM. For the same compound, in the assay listed under Rattus norvegicus, the Ratio came out at 0.12.

On to `CCCN(CCC)[C@H]1COc2c(cccc2-c2ccccc2OC)C1`, for which the Ki in assay [1] was determined as 10.3 nM; in assay [2] it was 2.7 nM; in assay [4], 512 nM. Further, the Efficacy in assay [3] is 100%. In addition, the Ratio in the assay filed under Rattus norvegicus turned out to be 3.8.

Consider `O=C1c2ccccc2CCCN1CCN1CCC(n2c(=O)[nH]c3cc(F)ccc32)CC1`, for which the inhibition constant (Ki) in assay [1] came to 479 nM; in assay [2], 2.24 nM.

(Values after ChEMBL document CHEMBL1138658, “Novel 2-aminotetralin and 3-aminochroman derivatives as selective serotonin 5-HT7 receptor agonists and antagonists” (J Med Chem, 2004).)
